Published values of several laboratories.
Lines come from different studies, so protocols differ.
ABL1 Q252H phosphorylated: Tyrosine-protein kinase ABL1, phosphorylated (ABL1, Homo sapiens, UniProt P00519, Q252H)
ABL1: Tyrosine-protein kinase ABL1 (ABL1, Homo sapiens, UniProt P00519)
ABL1 Y253F: Tyrosine-protein kinase ABL1 (ABL1, Homo sapiens, UniProt P00519, Y253F)

Structure (SMILES)	target	assay	conditions	endpoint	result
CCCCC(=O)Nc1ccc(-c2ccc3ncn(CCC)c(=O)c3c2)cn1	ABL1 Q252H phosphorylated	binding, competition with immobilised ligand	0.5 µM	remaining binding	99%
[2H]c1cc(C)c(NC(=O)c2cnc(Nc3cc(N4CCCCC4)nc(C)n3)s2)c(Cl)c1	ABL1	enzyme activity, inhibitor	1 nM	inhibition	96%
C[C@H]1CC[C@H](n2c3cnccc3c3cnc(Nc4ccc5c(n4)CCN(C(=O)CO)C5)nc32)CC1	ABL1 Y253F	cell-free assay	1 µM	remaining signal	100%
CO[C@@H]1[C@H](N(C)C(=O)c2ccccc2)C[C@H]2O[C@]1(C)n1c3ccccc3c3c4c(c5c6ccccc6n2c5c31)C(=O)NC4	Tyrosine-protein kinase ABL1, phosphorylated (ABL1, Homo sapiens, UniProt P00519)	enzyme activity, inhibitor	1 µM	inhibition	31%
Cc1ccc(NC(=O)c2ccnc(C(F)(F)F)c2)cc1-c1cc(OCCO)nc(N2CCOCC2)c1	Tyrosine-protein kinase ABL1 (ABL1, Homo sapiens, UniProt P00519, F317I)	binding	1 µM	remaining binding	85%
[2H]c1cc(C)c(NC(=O)c2cnc(Nc3cc(N4CC[C@H](O)C4)nc(C)n3)s2)c(Cl)c1	ABL1	enzyme activity, inhibitor	1 nM	inhibition	86%
N#Cc1ccc(NC(=O)Nc2ccccc2)cc1	Tyrosine-protein kinase ABL1, non-phosphorylated (ABL1, Homo sapiens, UniProt P00519)	cell-free assay, competition with immobilised ligand	25 µM	remaining binding	83%
C#Cc1cc(-c2cc(Nc3nc(N[C@@H](C)c4ccc(F)cn4)ncc3Cl)n[nH]2)ccc1C=O	Tyrosine-protein kinase ABL1 (ABL1, Homo sapiens, UniProt P00519, H396P)	enzyme activity, inhibitor	0.2 µM	inhibition	16.6%
Cc1nc(Nc2ncc(C(=O)Nc3c(C)cccc3Cl)s2)cc(N2CCC(O)CC2)n1	ABL1	enzyme activity, inhibitor	1 nM	inhibition	83%
CN1CCN(C(=O)c2ccc(NC(=O)Nc3ccc(N(C)c4ccnc(Nc5ccc(CS(C)(=O)=O)cc5)n4)cc3)cc2)CC1	ABL1 Y253F	binding	1 µM	remaining binding	20%
C=CC(=O)N1CCC([C@@H]2CCNc3c(C(N)=O)c(-c4ccc(Oc5ccccc5)cc4)nn32)CC1	Tyrosine-protein kinase ABL1, phosphorylated (ABL1, Homo sapiens, UniProt P00519, F317I)	enzyme activity, inhibitor	1 µM	inhibition	27%
COc1ccc2oc(-c3ccc4nc(N)oc4c3)c/c(=N\c3ccccc3NC(=O)CCN)c2c1	ABL1 Y253F	cell-free assay	1 µM	remaining signal	95%
Cc1nc(Nc2ncc(C(=O)Nc3c(C)cccc3Cl)s2)cc(N2CC[C@@H](N)C2)n1	ABL1	enzyme activity, inhibitor	1 nM	inhibition	93%
COc1ccc2[nH]c3c4[nH]c5ccc(OC)cc5c4c4c(c3c2c1)C(=O)NC4=O	Tyrosine-protein kinase ABL1 (ABL1, Homo sapiens, UniProt P00519, M351T)	binding	1 µM	remaining binding	68%
Cc1nc(Nc2ncc(C(=O)Nc3c(C)cccc3Cl)s2)cc(N2CC[C@H](O)C2)n1	ABL1	enzyme activity, inhibitor	1 nM	inhibition	86%
CC#CC(=O)N1CCC[C@H]1c1nc(-c2ccc(C(=O)Nc3ccccn3)cc2)c2c(N)nccn12	ABL1 Q252H phosphorylated	enzyme activity, inhibitor	1 µM	inhibition	39%
C1=C/COCc2cc(ccc2OCCN2CCCC2)Nc2nccc(n2)-c2cccc(c2)COC/1	Tyrosine-protein kinase ABL1 (ABL1, Homo sapiens, UniProt P00519, E255K)	binding	0.1 µM	remaining binding	23%
